# In ChEMBL document CHEMBL4513216, “Probing the Open Global Health Chemical Diversity Library for Multistage-Active Starting Points for Next-Generation Antimalarials” (ACS Infect Dis, 2020):
# Assay: Toxicity liver stage against HepG2, at 10uM
# Type: cell-based
# Design: test concentration 10 uM, cell line HepG2-A16-CD81EGFP
# Details: human, HepG2-A16-CD81EGFP cells; read-out: INHIBITION
# Outline: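 Uninfected HepG2-A16-CD81EGFP cells, 3 × 10^3 per well, 1536-well, plated on prespotted compound at 10 μM final, parasite-free screening media added to match infected plates; puromycin 10 μM positive, DMSO 0.5% negative; run in parallel with 48 h PbLuc assay at 37 °C, 5% CO2; viability by CellTiter-Glo luminescence, normalized to controls.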
row,SMILES,cytotoxicity at 10 µM [%]
1,c1cc(-c2nnc([C@H]3CCN(C4CCCCC4)C3)o2)ccn1,-102
2,CCCS(=O)(=O)N1Cc2c(ncn2Cc2ccccc2)C[C@H]1C(=O)OC,0.434
3,O[C@H]1CC[C@@H](Cc2cc(-c3ccccn3)on2)O[C@@H]1CNCC1CC1,-4.05
4,Cc1nn(-c2ccccc2Cl)c(C)c1CCC(=O)NCCS(C)(=O)=O,2.78
5,O=S1(=O)c2ccccc2C(O)CN1CCO (centres undefined),2.37
6,Cc1nnc(C2CCN(C(=O)c3ccc4[nH]ccc4c3)CC2)s1,15
7,Fc1ccc2c(c1)C1(CCNCC1)CC2OCC1CC1 (centres undefined),4.92
8,O=C1CC2(CCN(c3nncs3)C2)CN1c1cccc(F)c1 (centres undefined),-3.36
9,Cn1cccc1C(=O)NCc1cnc2n1CCN(C(N)=O)CC2,0.312
10,O=C(c1ccoc1)N1CCO[C@]2(CCC[C@@H]2COCc2ccncc2)C1,0.341
11,COCC(=O)N1CCN(C)c2ncccc2C1,-3.1
12,Cc1ncoc1C(=O)N1C[C@@H]2COC[C@]2(c2nnc(C3CC3)o2)C1,-2.08
13,O=C(c1cccs1)N1CCC2(CC1)CC(Oc1ccccc1)CO2 (centres undefined),15.4
14,N#Cc1ccc(OC[C@]23COC[C@H]2CN(Cc2ccoc2)C3)nc1,-0.762
15,Cc1nc(N2CCCC2)nc2c1CCN(C(=O)NC1CCCC1)CC2,3.8
16,Cc1cccn2c(=O)cc(OC(=O)c3ccc(OC(C)C)cc3)nc12,10
17,CCOc1cc(-c2cc(=O)n3c(n2)CCCCC3)ccc1O,1.32
18,Cc1noc(C)c1CN1CCOC2(CCCN(c3nccs3)C2)C1 (centres undefined),2.39
19,Cc1c(Cl)c(C(=O)NCc2ccc(F)cc2)nn1C,-2.26
20,CCc1cc(=O)n(CC(=O)NCC2CCCO2)c(-c2cccc(F)c2)n1 (centres undefined),-1.61
21,CC(Cn1cccn1)NC(=O)c1cc(C2CC2)nc2c1cnn2C (centres undefined),0.351
22,Cc1ncc(C(=O)N2CCOC(C(=O)N3CCCCC3)C2)c(C)n1 (centres undefined),1.14

row,SMILES,cytotoxicity at 10 µM [%]
1,Cc1nc(O)cc([C@@H]2CN(S(=O)(=O)N(C)C)C[C@H]2c2ccccc2F)n1,5.8
2,COc1ccc(OCCc2cc(C3CNCCO3)nn2C)cc1 (centres undefined),7.13
3,Cc1cc(NCCNS(=O)(=O)c2cn(C)nc2C)c2ccccc2n1,1.78
4,CN1CCCC1c1ccnc(-c2ccccn2)n1 (centres undefined),-5.26
5,CC(C)(C)OC(=O)N1CCN(c2ccc(F)cc2)CC1C(=O)O (centres undefined),-1.73
6,CN(C)C(=O)C1(C)CN(Cc2cn(C)c3ccc(F)cc23)CCO1 (centres undefined),4.57
7,CNC(=O)CN1CCOC(c2cccc(N)n2)C1 (centres undefined),-5.22
8,Cc1noc(C)c1-c1ccc(C2CCCN2C(=O)c2cccnc2)nc1 (centres undefined),4.7
9,NC(=O)C1(c2cnccn2)CCCN1Cc1ccc(Cl)c(F)c1 (centres undefined),-4
10,CNC(=O)c1ccc(C2CN(C(=O)c3scnc3C)CCO2)nc1 (centres undefined),19.7
11,Cc1ccc2cc(CNCCCN3CCOCC3)c(=O)[nH]c2c1C,-10.1
12,Cc1cc(C)c2ncc(C#N)c(NC3CCN(CC(N)=O)CC3)c2c1,-4.38
13,CC(C)(CNc1ccccc1S(=O)(=O)C(F)F)N1CCOCC1,12.2
14,COCCN1CC(C(=O)NCc2ccc(C)s2)CC1=O (centres undefined),5.27
15,CCCN(Cc1cnn(C)c1)S(=O)(=O)c1cc(C)cc(F)c1,16.2
16,CN(C)c1ncccc1CNCc1cccc(O)c1,5.05
17,CC(O)c1cnn(-c2ccccc2)c1 (centres undefined),-1.55
18,O=C(CN1CCCS1(=O)=O)Nc1ccc(OC2CCCC2)cc1,-7.31
19,CCCC(=O)NC(Cc1ccc(C)cc1)c1ccccn1 (centres undefined),-2.25
20,Cc1ccc(-c2nc(C(=O)N(C)CC(=O)N3CCCC3)cs2)c(C)c1,-2.28
21,CN(Cc1nc(C(C)(C)C)no1)C1CCS(=O)(=O)C1 (centres undefined),15.2
22,CCOC(=O)c1ccc(CNC(=O)c2ccc(C)nc2)o1,10.6

row,SMILES,cytotoxicity at 10 µM [%]
1,Cn1c(C2CC2)nc2cc(NC(=O)C3CCOC3)ccc21 (centres undefined),3.09
2,CCCn1cc(NC(=O)c2ccc(S(C)(=O)=O)cc2)ccc1=O,-13.1
3,Cc1ccc(C(N)=O)cc1NCCOc1cccc(C#N)c1,2.87
4,O=C1CC2(CCCC2)C(=O)N1CC(O)COCc1ccccc1F (centres undefined),0.927
5,CC(C)(CC(=O)Nc1cccc(Oc2ccccn2)c1)C(=O)O,-17.6
6,CC(C)C1CN(S(=O)(=O)c2ccc(C#N)cc2)CCS1 (centres undefined),6.88
7,CCOCc1nnc(NCc2ccsc2)o1,-0.432
8,Cc1noc(-c2ccnc(N3CCCN(C4CCOCC4)CC3)c2)n1,-2.85
9,Cn1ccc(NC2CCN(C3CC3)C2=O)n1 (centres undefined),7.31
10,Cc1ncsc1CNC(=O)CCN1CCN(c2ccccn2)CC1,2.31
11,COc1cccc2c1N(S(=O)(=O)c1cc(C(=O)O)cs1)CCC2,-1.95
12,CC1CN(C)CCN1Cc1cccc(C(=O)NCc2ccco2)c1 (centres undefined),3.33
13,Cc1nc(-c2cccc(C(=O)N(C)CC(C)O)c2)cs1 (centres undefined),2.68
14,NC(=O)C1CCN(CCCNC(=O)Nc2nncs2)CC1,-0.165
15,COCCCOc1ccc(C(=O)N(Cc2cnn(C)c2)C(C)C)cn1,2.1
16,Cc1nc(CC(C)C)sc1C(=O)N1CCC(C2(C)OCCO2)CC1,4.21
17,O=C(c1ccc[nH]1)N1CCc2nnc(Cn3cccc3)n2CC1,3.46
18,COc1ccccc1C(=O)N1CCOC2(CCCN(C(C)=O)C2)C1 (centres undefined),-72.9
19,O=C1CC2(CCN(Cc3ncc[nH]3)CC2)CN1Cc1cc(F)cc(F)c1,-5.53
20,Cc1ccc([C@@H]2CN(C(=O)c3ccon3)C[C@H]2NC(=O)C2CC2)cc1,1.08
21,CCCc1cc(C(=O)N2CCC3(CC2)CN(CCN(C)C)C(=O)O3)no1,14.1
22,COCCC(=O)N(C)CCC1=CCN(C)CC1,-6.93

row,SMILES,cytotoxicity at 10 µM [%]
1,CCCc1cc(N2CCC(NCC3(O)CCN(C)CC3)CC2)nc(C)n1,-16.1
2,CC(C)c1nccn1C(C)C(=O)N1CCN(c2cnccn2)CC1 (centres undefined),-12.5
3,CC(C)c1cc(C(=O)N2CCCN(CCCc3ccccc3)CC2)[nH]n1,0.271
4,CCN(Cc1cnn(C)c1)C[C@H]1CC[C@@H](Cc2ccc(CO)cc2)O1,5.95
5,CN(C)c1ccc(C(=O)N2Cc3cnc(C(C)(C)C)nc3C2)cc1,-5.51
6,CN1CC2(CCN(C(=O)c3ccc(-n4cnnc4)cc3Cl)CC2)OC1=O,4.03
7,Cn1c(CCNC(=O)CC[C@@H]2CCCN3CCCC[C@H]23)n[nH]c1=O,4.13
8,CN1CC2(CCN(C(=O)c3ccc4nonc4c3)CC2)CC1=O,0.873
9,CCCN(CCc1ccccc1)C(=O)c1ccccc1NCC(=O)O,7.38
10,CCn1cnnc1CCNC(=O)C1COc2ccc(OC)cc2C1 (centres undefined),-1.31
11,CC(C)c1nc(CCN(C)C(=O)C2COc3ccccc3C2)no1 (centres undefined),4.31
12,CC(NC(=O)c1ccoc1)c1ccc2c(c1)CCC(=O)N2 (centres undefined),-1.36
13,Cc1cnn(C2CCCN(C(=O)c3cc4nc(C)ccc4o3)C2)c1 (centres undefined),2.22
14,O=C1C(NCc2nnc3n2CCCC3)CCN1c1ccccc1F (centres undefined),-4.92
15,O=C(NCc1nn(-c2ccccc2)c2c1CCC2)NC1CCOCC1,-8.72
16,Cc1oncc1C(=O)NCc1ccnc(OCC(F)(F)F)c1,-3.39
17,CN1CCC/C1=N\S(=O)(=O)c1ccc(NC(=O)Cc2cccs2)cc1,-10.6
18,CNS(=O)(=O)c1ccc(CNC(=O)c2c(C)oc(C)c2C)cc1,-17.1
19,O=C(CCc1ccncc1)NCc1csc(Br)c1,-15.5
20,CCc1noc(CNC2CCCN(Cc3noc(C4CC4)n3)C2)n1 (centres undefined),-25.6
21,COc1c(CNCC(O)c2ccc(C)cc2)c(C(C)C)nn1C (centres undefined),-10.6
22,Cc1ncsc1C(=O)N(Cc1cccnc1)C1CC1,-4.84

row,SMILES,cytotoxicity at 10 µM [%]
1,CC(C)(CNC(=O)CCOc1cccc(F)c1)C(N)=O,-0.704
2,Cc1cnn(CCCNC(=O)N2CCCCC(N3CCCC3)C2)c1 (centres undefined),-5.97
3,c1cnc(-c2nc(CNCCn3cccn3)cs2)nc1,-10.3
4,CC(C(=O)NCCOc1cccc(Cl)c1)n1cncn1 (centres undefined),-3.53
5,COc1ccccc1-c1noc(CN2CCCC2Cn2cccn2)n1 (centres undefined),-8.95
6,COc1ccc(CC(=O)N2CCCC(n3cc(C)cn3)C2)cc1F (centres undefined),1.88
7,Cc1nc[nH]c1CN(Cc1ccccc1F)C1CC(C)(C)NC(C)(C)C1,-3.41
8,c1cncc(OC[C@]23COC[C@H]2CN(Cc2nccs2)C3)c1,-1.43
9,O=C1CCC2(CCCN(C(=O)c3ccccn3)CC2)N1 (centres undefined),-2.51
10,COCC(=O)N1CCC2(CC1)CC(COC)N(c1ncccn1)C2 (centres undefined),6.85
11,O=C(CC1CC1)N[C@@H]1CN(Cc2ccc(F)cc2)C[C@@H]2CCCO[C@@H]21,14.9
12,Cc1occc1C(=O)N1C[C@@H]2[C@@H](C1)OCC(=O)N2Cc1cccnc1,0.661
13,Cc1cc(C(=O)N2CCC3(CCN3Cc3ccc(F)cc3)C2)no1 (centres undefined),4.29
14,CN(C)C(=O)c1nn(C)c2c1CN(Cc1cccs1)C2,4.9
15,O=C1C[C@H]2[C@@H](CCN2C(=O)Cc2ccccc2)N1Cc1cccnc1,-3.86
16,CC(NCc1c(C(C)C)nn(C)c1N(C)C)C(=O)NC1CCCC1 (centres undefined),0.966
17,Cc1ccc(CN2C[C@@H]3CCN(Cc4cccnc4)C(=O)[C@H]3C2)s1,0.434
18,CN(C)C(=O)CC1CC2(CCN(Cc3ccoc3)CC2)c2ccccc21 (centres undefined),-10.1
19,O=C([C@H]1CCCO1)N1CCOC2(CCCN(c3ncccc3F)C2)C1 (some centres undefined),1.73
20,Cc1ccc(CN2C[C@@H]3COC[C@@H](NS(C)(=O)=O)[C@@H]3C2)o1,-8.52
21,O=C(c1ccsc1)N1C[C@H]2CCC[C@@]2(COCc2cccnc2)C1,-2.86
